Converted amounts (≈) assume the structure as drawn.
What was measured:
DMS-273 = assay: Cytotoxicity against human DMS273 cells after 72 hrs by SRB assay; assay type: functional; conditions: DMS-273, 72 h
NCI-H23 = assay: Cytotoxicity against human NCI-H23 cells after 72 hrs by SRB assay; assay type: functional; conditions: NCI-H23, 72 h
MV4-11 = assay: Antiproliferative activity against human MV4-11 cells after 72 hrs by MTT assay; assay type: functional, cell-based; conditions: MV4-11, 72 h
HCT-116 = assay: Cytotoxicity against human HCT116 cells after 72 hrs by SRB assay; assay type: functional, cell-based; conditions: HCT-116, 72 h
Outline: (§1)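 Adherent cells grown at 37 °C and 5% CO2. Seeded at 1×10^4/well 24 h before dosing, then 72 h at 10–0.01 µg/mL final. Fixed with cold 50% TCA, stained with 0.4% SRB, dye extracted in 10 mM Tris, read at 540 nm.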

NCI-H522 = assay: Cytotoxicity against human NCI-H522 cells after 72 hrs by SRB assay; assay type: functional; conditions: NCI-H522, 72 h
NCI-H226 = assay: Cytotoxicity against human NCI-H226 cells after 72 hrs by SRB assay; assay type: functional; conditions: NCI-H226, 72 h
NCI-H460 = assay: Cytotoxicity against human NCI-H460 cells after 72 hrs by SRB assay; assay type: functional; conditions: NCI-H460, 72 h
MCF7 = assay: Cytotoxicity against human MCF7 cells after 72 hrs by SRB assay; assay type: functional; conditions: MCF7, 72 h
HT-29 = assay: Cytotoxicity against human HT-29 cells after 72 hrs by SRB assay; assay type: functional; conditions: HT-29, 72 h
[1] = Cytotoxicity against human MKN1 cells after 72 hrs by SRB assay; assay type: functional; conditions: MKN-1, 72 h
OVCAR-8 = assay: Cytotoxicity against human OVCAR8 cells after 72 hrs by SRB assay; assay type: functional; conditions: OVCAR-8, 72 h
[2] = Cytotoxicity against human RXF631L cells after 72 hrs by SRB assay; assay type: functional; conditions: RXF 631, 72 h
BALB/3T3 = assay: Cytotoxicity against mouse BALB/3T3 cells after 72 hrs by SRB assay; assay type: cell-based; conditions: BALB/3T3, 72 h
Outline: as §1, with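 “CO2. A549 and HCT116 were in RPMI 1640/OptiMEM (50:50) with 5% FBS; BALB/3T3 in Dulbecco medium with 10% FBS and pyruvate.” for “CO2.”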

L6 = assay: Cytotoxicity against rat L6 cells after 70 hrs by alamar blue assay; conditions: L6, 70 h
Plasmodium falciparum = assay: Antimalarial activity against erythrocytic stage of Plasmodium falciparum NF54 infected in RBC after 48 hrs by [3H]-hypoxanthine incorporation assay; assay type: functional, organism-based
[3] = read-out: LC50 (the source's name)
[4] = read-out: pLC50 (the source's name) (converted)

## COc1ccc(C2O[C@]34CC(c5cccc(OC)c5)OC(=O)C3=C[C@@]2(C)OO4)cc1 (some centres undefined)
DMS-273
  TGI: 27 µM
DMS-273; read-out: GI50
  GI50: 10 µM
DMS-273; [3]
  CC50: 74 µM
NCI-H23
  TGI: 36 µM
NCI-H23; read-out: GI50
  GI50: 17 µM
NCI-H23; [3]
  CC50: 79 µM
MV4-11
  IC50: 4680 nM
HCT-116
  TGI: 13 µM
HCT-116; read-out: GI50
  GI50: 3.4 µM
HCT-116; [3]
  CC50: 70 µM
NCI-H522
  TGI: 5 µM
NCI-H522; read-out: GI50
  GI50: 2000 nM
NCI-H522; [3]
  CC50: 22 µM
NCI-H226
  TGI: 40 µM
NCI-H226; read-out: GI50
  GI50: 18 µM
NCI-H226; [3]
  CC50: 92 µM
NCI-H460
  TGI: 41 µM
NCI-H460; read-out: GI50
  GI50: 20 µM
NCI-H460; [3]
  CC50: 82 µM
MCF7
  TGI: 29 µM
MCF7; read-out: GI50
  GI50: 10 µM
MCF7; [3]
  CC50: 87 µM
HT-29
  TGI: 27 µM
HT-29; read-out: GI50
  GI50: 5.2 µM
HT-29; [3]
  CC50: 100 µM
[1]
  TGI: 4.4 µM
[1]; read-out: GI50
  GI50: 2100 nM
[1]; [3]
  CC50: 9.1 µM
OVCAR-8
  TGI: 38 µM
OVCAR-8; read-out: GI50
  GI50: 9.4 µM
OVCAR-8; [3]
  CC50: 100 µM
[2]
  TGI: 31 µM
[2]; read-out: GI50
  GI50: 17 µM
[2]; [3]
  CC50: 59 µM

## COc1ccc(C2O[C@]34CC(c5cccc(Cl)c5)OC(=O)C3=C[C@@]2(C)OO4)cc1 (some centres undefined)
BALB/3T3
  IC50: 8.97 µM
L6
  IC50: 0.46 µg/mL (≈ 1.11 µM)
Plasmodium falciparum
  IC50: 1.38 µg/mL (≈ 3.33 µM)
DMS-273
  TGI: 31 µM
DMS-273; read-out: GI50
  GI50: 14 µM
DMS-273; [3]
  CC50: 69 µM
DMS-273; read-out: pGI50 (converted)
  GI50: 10.2 µM
DMS-273; [4]
  CC50: 74.1 µM
NCI-H23
  TGI: 40 µM
NCI-H23; read-out: GI50
  GI50: 18 µM
NCI-H23; [3]
  CC50: 93 µM
NCI-H23; read-out: pGI50 (converted)
  GI50: 16.6 µM
NCI-H23; [4]
  CC50: 79.4 µM
MV4-11
  IC50: 549 nM
HCT-116
  IC50: 7.67 µM
  TGI: 20 µM
HCT-116; read-out: GI50
  GI50: 4.1 µM
HCT-116; [3]
  CC50: 100 µM
HCT-116; read-out: pGI50 (converted)
  GI50: 3.39 µM
HCT-116; [4]
  CC50: 70.8 µM
NCI-H522
  TGI: 8.6 µM
NCI-H522; read-out: GI50
  GI50: 2700 nM
NCI-H522; [3]
  CC50: 100 µM
NCI-H522; read-out: pGI50 (converted)
  GI50: 2000 nM
NCI-H522; [4]
  CC50: 22.4 µM
NCI-H226
  TGI: 48 µM
NCI-H226; read-out: GI50
  GI50: 20 µM
NCI-H226; [3]
  CC50: 100 µM
NCI-H226; read-out: pGI50 (converted)
  GI50: 17.8 µM
NCI-H226; [4]
  CC50: 91.2 µM
NCI-H460
  TGI: 38 µM
NCI-H460; read-out: GI50
  GI50: 19 µM
NCI-H460; [3]
  CC50: 77 µM
NCI-H460; read-out: pGI50 (converted)
  GI50: 20 µM
NCI-H460; [4]
  CC50: 81.3 µM
MCF7
  TGI: 27 µM
MCF7; read-out: GI50
  GI50: 11 µM
MCF7; [3]
  CC50: 69 µM
MCF7; read-out: pGI50 (converted)
  GI50: 10 µM
MCF7; [4]
  CC50: 87.1 µM
HT-29
  TGI: 48 µM
HT-29; read-out: GI50
  GI50: 15 µM
HT-29; [3]
  CC50: 100 µM
HT-29; read-out: pGI50 (converted)
  GI50: 5.25 µM
HT-29; read-out: pLC50 (converted)
  CC50: > 100 µM
[1]
  TGI: 17 µM
[1]; read-out: GI50
  GI50: 4500 nM
[1]; [3]
  CC50: 49 µM
[1]; read-out: pGI50 (converted)
  GI50: 2090 nM
[1]; [4]
  CC50: 9.12 µM
OVCAR-8
  TGI: 41 µM
OVCAR-8; read-out: GI50
  GI50: 12 µM
OVCAR-8; [3]
  CC50: 100 µM
OVCAR-8; read-out: pGI50 (converted)
  GI50: 9.33 µM
OVCAR-8; read-out: pLC50 (converted)
  CC50: > 100 µM
[2]
  TGI: 30 µM
[2]; read-out: GI50
  GI50: 16 µM
[2]; [3]
  CC50: 56 µM
[2]; read-out: pGI50 (converted)
  GI50: 16.6 µM
[2]; [4]
  CC50: 58.9 µM
